# Screening data from PubChem.
# NS3 helicase inh: inhibitors of HCV NS3 helicase, primary screen, biochemical, Cy5 molecular beacon fluorescence. NS3 helicase DNA unwinding. 290,000 tested, 0.56% active. Hepatitis C virus NS3 helicase. inhibition, % at 10.9 µM. AID 1800, 2009;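 active = inhibition above the mean of all tested compounds plus 3 SD, set per campaign, cut at about 35% in these data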;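 note: 0% = DMSO wells and 100% = thioflavine S control wells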
#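 Measured by: Cy5 fluorescence, 0 and 60 min reads / Assay system: NS3 helicase fragment of HCV / Control set: low DMSO, high thioflavine S at 110 µM / Times: 1 h reaction at 25 °C, ATP-initiated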
# TAAR1 agonist: human TAAR1 agonists, primary screen, Fluo-8 calcium fluorescence, CHO RD-HGA16 cells; vehicle wells 0%, saturating PEA agonist 100%; activation, % at 3 µM; 360,000 tested, 0.99% active; AID 624467, 2012;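 active = activation above the mean activation of all test compounds in the run plus 3 SD, cut at about 38% in these data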
# Target sequence (Q96RJ0 whole entry, looked up): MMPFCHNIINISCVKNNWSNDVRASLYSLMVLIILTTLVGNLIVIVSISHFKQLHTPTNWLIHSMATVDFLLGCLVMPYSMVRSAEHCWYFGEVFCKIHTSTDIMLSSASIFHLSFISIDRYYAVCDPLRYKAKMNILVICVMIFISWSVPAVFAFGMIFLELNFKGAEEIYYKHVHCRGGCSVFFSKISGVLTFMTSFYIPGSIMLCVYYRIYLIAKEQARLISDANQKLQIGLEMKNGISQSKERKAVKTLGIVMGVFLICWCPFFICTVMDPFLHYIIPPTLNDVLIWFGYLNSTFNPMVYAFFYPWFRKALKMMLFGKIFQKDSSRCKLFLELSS
#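 Test system: RD-HGA16 (CHO) cells co-expressing Gα16 and hTAAR1 | Doses: Single dose, 3 µM | Schedule: 17-24 h seeding, 75 min 37 °C dye, 30 min RT | Evaluation: % activation from peak over basal fluorescence ratio, DMSO-to-PEA scaled | Technique: Kinetic Fluo-8 calcium fluorescence | Benchmarks: Low control DMSO, high control PEA (EC100)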
# core dimer inh: inhibitors of HCV core protein dimerization, primary screen, biochemical, TR-FRET, high-throughput. TR-FRET GST/Flag-core106 dimerization, 1536-well. inhibition, % at 5 µM. 300,000 tested, 0.33% active. AID 1899, 2009;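 active = inhibition above the mean of all tested compounds plus 3 SD, set per screening campaign, cut at about 45% in these data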
#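 Assay system – GST-tagged and Flag-tagged HCV core protein residues 1-106 · Quantity – core106 proteins, GST 13.5 nM and Flag 17 nM · Benchmarks – unlabelled core106 and no-GST-core106 wells · Read-out basis – percent inhibition of core106 dimerization signal · Detection – time-resolved FRET, ex 340 nm, em 617 and 671 nm · Schedule – 4 h at 22.5 °C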
# rCAG binder: binders of r(CAG) RNA repeats, primary screen, biochemical, fluorescence; 370,000 tested, 1.3% active; r(CAG) RNA repeat, TO-PRO-1 dye displacement fluorescence; AID 651821, 2012; inhibition, % at 3 µM;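 active = inhibition above the plate cutoff, the mean of all test compounds on that plate plus 3 SD, cut at about 35% in these data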;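 note: 0% = DMSO alone and 100% = 100 µM mitoxantrone as full dye displacement; higher means more dye released from RNA so lower well fluorescence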
# TAAR1 antag: human TAAR1 antagonists, primary screen, Fluo-8 calcium fluorescence, CHO RD-HGA16 cells. Trace amine-associated receptor 1 (Homo sapiens), Q96RJ0. antagonist. inhibition, % at 3 µM. 360,000 tested, 1.5% active. AID 624466, 2012;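 active = inhibition above a per-plate cutoff, the mean inhibition of test compounds on that plate plus 3 SD, cut at about 49% in these data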;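 note: 0% = DMSO plus EC80 beta-PEA response and 100% = DMSO alone without agonist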
#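 System: CHO RD-HGA16 cells bearing hTAAR1. Reagent: EC80 β-phenethylamine stimulus. Schedule: seeding 17-24 h prior, 75-min 37 °C, 30-min RT dye loading. Signal: Fluo-8 intracellular calcium dye fluorescence, real-time kinetic reads. Read-out: % inhibition from peak post-agonist over basal fluorescence ratio. Benchmarks: vehicle wells and EC80 agonist wells. Replicates: n of 1.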
# TAAR1 nonsel count: nonselective antagonists in TAAR1 counter-screen cells, counter-screen for hTAAR1 antagonist project, cell-based, fluorescence, calcium. shares compounds with TAAR1 antag. counterscreen cell line, antagonist mode. inhibition, % at 3 µM. 2,400 tested, 77% active; in the data active = inhibition above about 22%;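 note: CHO-Ga16 host cells stimulated with ATP at an EC80 level; 0% = agonist EC80 plus vehicle and 100% = vehicle without agonist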
# TAAR1 antag conf: human TAAR1 antagonists, retest of hits, confirmation, cell-based, fluorescence; 2,400 tested, 40% active; inhibition, % at 3 µM; TAAR1-expressing cells, fluorescence antagonist read-out; AID 651785, 2012; shares compounds with TAAR1 antag; in the data active = inhibition above about 49%;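 note: CHO-Ga16 host cells challenged with agonist PEA near its EC80; 0% = agonist at EC80 plus vehicle and 100% = vehicle with no agonist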
# Ga16 nonsel ag: calcium activation in Ga16-expressing cells, counter-screen for TAAR1 antagonist project, cell-based, fluorescence; shares compounds with TAAR1 antag; agonist counterscreen; activation, % at 3 µM; 2,400 tested, 18% active; AID 651953, 2012; in the data active = activation above about 12%;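 note: 0% = vehicle wells and 100% = saturating stimulus response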
# TAAR1 ag count: TAAR1 activation by candidate antagonists – cell-based, fluorescence, counter-screen for TAAR1 antagonist project; hTAAR1 cell line, agonist mode; 2,400 tested, 2% active; shares compounds with TAAR1 antag; activation, % at 3 µM; in the data active = activation above about 37%;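 note: CHO cells stably expressing TAAR1 with calcium dye readout; 0% = DMSO vehicle and 100% = full agonist response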
# The depositor's hits bear a star; . = no result shown. An excerpt weighted towards active compounds, which were near 3.7% of everything screened.
SMILES,NS3 helicase inh,TAAR1 agonist,core dimer inh,rCAG binder,TAAR1 antag,TAAR1 nonsel count,TAAR1 antag conf,Ga16 nonsel ag,TAAR1 ag count
Cc1ccc(C(=O)Nc2cccc(-c3ccc(N4CCOCC4)nn3)c2)cc1[N+](=O)[O-],.,12.7,-6.8,1.4,59.9*,21.4,45.0,8.1,5.2
O=C(Nc1c(-c2ccc(F)c(F)c2)nc2ncccn12)C1CC1,.,.,.,5.3,.,.,.,.,.
Cc1nn(-c2ccccc2)c(C)c1C(=O)OCC(=O)N1c2ccccc2NC(=O)C1(C)C,-5.4,19.1,2.4,-3.3,71.5*,40.4*,52.9*,9.1,8.7
NS(=O)(=O)c1ccc(CCNC(=O)c2ccc3c(c2)N(Cc2ccccc2)CCS3)cc1,-0.2,7.6,-2.6,7.4,82.6*,38.8*,61.8*,7.7,7.3
CC(=O)OC12CCCN(C1)/C(=C/c1ccccc1)C2 (configuration not stated),.,.,.,0.1,.,.,.,.,.
Cc1ccccc1C(=O)N1CCN(c2ccc(NC(=O)c3ccc4c(c3)OCO4)cc2)CC1,-5.9,12.2,0.2,-3.0,52.5*,27.0*,45.5,8.7,7.8
CC(=O)C1=C(C)N(CC(C)C)C(=S)NC1c1ccc(Br)cc1 (configuration not stated),.,-1.7,.,0.1,-11.5,.,.,.,.
Cc1nn(-c2ccccn2)c2c1-c1nc(N3CCOCC3)ncc1CC2,-2.3,15.5,-1.8,-0.1,70.1*,27.1*,48.6*,5.7,5.0
COc1ccc(-c2sc3ccccc3c2C#CCCO)cc1,-22.4,-1.6,-55.8,3.5,19.4,.,.,.,.
COC(=O)c1cc2ccccn2c2c(C(=O)OC)c(C(=O)OC)cc1-2,0.5,21.5,-25.2,0.1,62.0*,27.6*,49.0*,9.3,11.3
O=C1C[C@H](C(=O)Nc2ccc(Cl)cc2)[C@@H](c2ccccc2)O1,.,.,.,0.3,.,.,.,.,.
CCC(=O)NC(=S)NNC(=O)c1ccc(OC)cc1,-7.2,2.5,-7.0,-0.6,11.2,.,.,.,.
CCCCN(Cc1cc2cc(OC)ccc2[nH]c1=O)S(=O)(=O)c1ccc(C)cc1,-9.6,5.0,11.9,2.2,77.0*,13.5,48.2,6.5,21.6
COc1cc(/C=C(\C#N)c2nc3ccccc3[nH]2)ccc1Oc1ccc([N+](=O)[O-])cn1,1.7,20.3,9.3,17.3,84.2*,49.5*,65.5*,10.7,9.4
CCOC(=O)c1c(C)[nH]c(C)c1C(=O)COC(=O)/C=C/c1ccc(OC(F)F)cc1,-11.2,6.4,1.4,1.1,51.8*,33.7*,40.0,6.5,1.6
c1ccc(-c2c[nH]c3ccc(OCc4ccc5ccccc5n4)c(-c4ccccc4)c23)cc1,.,.,.,14.2,.,.,.,.,.
CCCn1c(N)c(N2CCCCC2)c(=O)n(CC(=O)Nc2ccccc2C)c1=O,-2.5,23.5,-1.1,-5.0,-7.5,.,.,.,.
